This passage reports inhibition, Vd and IC50 results from ChEMBL document CHEMBL5661979, “Pharmacological inhibition of BMK1 suppresses tumor growth through promyelocytic leukemia protein” (Cancer Cell, 2010).

Series [1] addresses Casein kinase I isoform alpha (Homo sapiens, UniProt P48729). Description: Inhibition of CK1alpha in human HeLa cells lysate at 10 uM pre incubated for 15 mins followed by ATP acyl phosphate probe addition and measured after 10 mins by LC-MS/MS analysis relative to control. Format: subcellular. The note with it: time 25.0 min.
Series [2] deals with Serine/threonine-protein kinase Nek1 (Homo sapiens) (UniProt Q96PY6). Description: Inhibition of NEK1 in human HeLa cells lysate at 50 uM pre incubated for 15 mins followed by ATP acyl phosphate probe addition and measured after 10 mins by LC-MS/MS analysis relative to control. In kind it is subcellular. Conditions: time 25.0 min.
Series [3] addresses Serine/threonine-protein kinase Aurora (Homo sapiens, UniProt Q96GD4+Q9UQB9+O14965). Description: Inhibition of AurA/AurB/AurC in human HeLa cells lysate at 50 uM pre incubated for 15 mins followed by ATP acyl phosphate probe addition and measured after 10 mins by LC-MS/MS analysis relative to control. In kind it is subcellular. Conditions: time 25.0 min. In short, it runs like this:
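KiNativ-type profiling in HeLa lysate (5 mg/mL total protein). Lysate preincubated 15 min with inhibitor at 50, 10, 2, 0.8 or 0 μM, then ATP or ADP acylphosphate probe added (5 μM final) for 10 min. Reaction stopped with urea and analysed by targeted MS, using up to four fragment ions per kinase peptide-probe conjugate. % inhibition calculated against untreated lysate. Duplicate reactions.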

Series [4] has as its target T1, Serine/threonine-protein kinase ULK3 (Homo sapiens) (UniProt Q6PHR2).
T1 sequence (whole entry): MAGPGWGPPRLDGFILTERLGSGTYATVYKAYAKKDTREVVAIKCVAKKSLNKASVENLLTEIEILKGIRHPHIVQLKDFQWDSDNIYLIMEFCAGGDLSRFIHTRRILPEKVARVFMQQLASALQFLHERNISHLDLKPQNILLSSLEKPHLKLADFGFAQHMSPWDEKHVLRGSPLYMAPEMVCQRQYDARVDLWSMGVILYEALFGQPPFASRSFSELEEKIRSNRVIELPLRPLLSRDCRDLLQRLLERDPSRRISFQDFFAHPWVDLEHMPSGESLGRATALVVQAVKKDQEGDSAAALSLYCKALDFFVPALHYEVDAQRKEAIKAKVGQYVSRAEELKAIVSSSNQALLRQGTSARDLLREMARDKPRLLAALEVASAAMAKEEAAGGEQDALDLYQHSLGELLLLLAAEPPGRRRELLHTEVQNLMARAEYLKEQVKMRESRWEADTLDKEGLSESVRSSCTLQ
Description: Inhibition of ULK3 in human HeLa cells lysate at 10 uM pre incubated for 15 mins followed by ADP acyl phosphate probe addition and measured after 10 mins by LC-MS/MS analysis relative to control. Format: subcellular. The note with it: time 25.0 min.

For series [5], the target named is Dual specificity protein kinase CLK3 (Homo sapiens, UniProt P49761). Description: Inhibition of CLK3 in human HeLa cells lysate at 50 uM pre incubated for 15 mins followed by ADP acyl phosphate probe addition and measured after 10 mins by LC-MS/MS analysis relative to control. Conditions: time 25.0 min. In kind it is subcellular.
Chain of Dual specificity protein kinase CLK3 (P49761 whole entry, looked up): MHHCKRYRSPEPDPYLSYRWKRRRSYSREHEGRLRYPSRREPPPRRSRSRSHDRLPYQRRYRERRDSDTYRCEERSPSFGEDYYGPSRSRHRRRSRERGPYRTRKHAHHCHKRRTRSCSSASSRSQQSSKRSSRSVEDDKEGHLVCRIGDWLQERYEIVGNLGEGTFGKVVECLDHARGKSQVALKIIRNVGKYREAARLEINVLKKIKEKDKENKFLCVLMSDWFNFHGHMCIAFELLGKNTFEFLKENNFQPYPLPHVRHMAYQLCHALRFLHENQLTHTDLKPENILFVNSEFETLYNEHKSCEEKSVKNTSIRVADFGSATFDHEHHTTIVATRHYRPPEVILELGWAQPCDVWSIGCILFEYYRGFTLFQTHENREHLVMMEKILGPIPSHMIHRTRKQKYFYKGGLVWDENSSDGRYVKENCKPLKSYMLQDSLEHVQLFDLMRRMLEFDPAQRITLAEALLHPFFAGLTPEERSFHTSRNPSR
A short description of series [6]: Volume of distribution at steady state in Sprague-Dawley rat at 1 mg/kg, iv measured up to 8 hrs by LC-MS/MS analysis. In kind it is ADME, organism-based. The note with it: in vivo, read-out: Vdss.
Series [7] addresses Dual specificity mitogen-activated protein kinase kinase; MEK1/2 (Homo sapiens, UniProt P36507+Q02750). Description: Inhibition of MAP2K1/MAP2K2in human HeLa cells lysate at 2 uM pre incubated for 15 mins followed by ADP acyl phosphate probe addition and measured after 10 mins by LC-MS/MS analysis relative to control. The note with it: time 25.0 min. In kind it is subcellular.

Series [8] addresses Interferon-induced, double-stranded RNA-activated protein kinase (Homo sapiens, UniProt P19525). Description: Inhibition of PKR in human HeLa cells lysate at 10 uM pre incubated for 15 mins followed by ATP acyl phosphate probe addition and measured after 10 mins by LC-MS/MS analysis relative to control. In kind it is subcellular. The note with it: time 25.0 min.
Another series concerns the target Focal adhesion kinase 1 (Homo sapiens, UniProt Q05397). Description: Inhibition of FAK in human HeLa cells lysate at 50 uM pre incubated for 15 mins followed by ADP acyl phosphate probe addition and measured after 10 mins by LC-MS/MS analysis relative to control. In kind it is subcellular. Conditions: time 25.0 min.
Series [9] concerns the target Serine/threonine-protein kinase SMG1 (Homo sapiens, UniProt Q96Q15). Description: Inhibition of SMG1 in human HeLa cells lysate at 10 uM pre incubated for 15 mins followed by ATP acyl phosphate probe addition and measured after 10 mins by LC-MS/MS analysis relative to control. In kind it is subcellular. Conditions: time 25.0 min.
The next series addresses SRSF protein kinase 1 (Homo sapiens, UniProt Q96SB4). Description: Inhibition of SRPK1 in human HeLa cells lysate at 50 uM pre incubated for 15 mins followed by ATP acyl phosphate probe addition and measured after 10 mins by LC-MS/MS analysis relative to control. Conditions: time 25.0 min. Format: subcellular.
For series [10], the target named is T2, Serine/threonine-protein kinase Sgk3 (Homo sapiens, UniProt Q96BR1).
T2 sequence (Q96BR1 whole entry): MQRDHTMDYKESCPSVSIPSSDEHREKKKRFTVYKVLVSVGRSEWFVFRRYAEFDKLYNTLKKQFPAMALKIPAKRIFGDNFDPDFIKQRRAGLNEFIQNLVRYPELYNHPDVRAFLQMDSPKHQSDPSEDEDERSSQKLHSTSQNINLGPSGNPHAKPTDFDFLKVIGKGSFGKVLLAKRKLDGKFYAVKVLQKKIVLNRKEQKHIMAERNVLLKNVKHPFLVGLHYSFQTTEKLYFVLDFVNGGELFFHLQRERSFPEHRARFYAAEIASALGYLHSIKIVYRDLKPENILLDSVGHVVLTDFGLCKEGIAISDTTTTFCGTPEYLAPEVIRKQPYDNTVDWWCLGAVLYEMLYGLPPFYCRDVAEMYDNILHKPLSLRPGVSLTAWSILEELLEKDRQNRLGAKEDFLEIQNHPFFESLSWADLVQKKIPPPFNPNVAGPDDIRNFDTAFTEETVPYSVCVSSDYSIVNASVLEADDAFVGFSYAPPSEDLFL
Description: Inhibition of SGK3 K1 site in human HeLa cells lysate pre incubated for 15 mins followed by ATP acyl phosphate probe addition and measured after 10 mins by LC-MS/MS analysis. Format: subcellular.

Series [11] has as its target Transcription intermediary factor 1-beta (Homo sapiens, UniProt Q13263). Description: Inhibition of TIF1b in human HeLa cells lysate pre incubated for 15 mins followed by ATP acyl phosphate probe addition and measured after 10 mins by LC-MS/MS analysis. In kind it is subcellular.

Bounds are passed on as bounds.

Chain of Dual specificity mitogen-activated protein kinase kinase; MEK1/2 (P36507 whole entry, looked up): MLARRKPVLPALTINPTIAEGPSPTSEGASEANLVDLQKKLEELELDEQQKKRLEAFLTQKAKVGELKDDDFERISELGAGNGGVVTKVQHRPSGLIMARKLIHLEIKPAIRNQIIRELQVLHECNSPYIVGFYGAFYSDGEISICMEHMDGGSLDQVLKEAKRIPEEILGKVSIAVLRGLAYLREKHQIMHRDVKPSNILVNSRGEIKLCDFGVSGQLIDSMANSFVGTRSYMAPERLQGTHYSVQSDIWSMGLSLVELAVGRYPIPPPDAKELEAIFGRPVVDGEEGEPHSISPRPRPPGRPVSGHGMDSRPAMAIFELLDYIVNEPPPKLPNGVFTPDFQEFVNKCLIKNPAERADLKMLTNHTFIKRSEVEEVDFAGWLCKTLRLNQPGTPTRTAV
Chain of Dual specificity mitogen-activated protein kinase kinase; MEK1/2 (Q02750 whole entry, looked up): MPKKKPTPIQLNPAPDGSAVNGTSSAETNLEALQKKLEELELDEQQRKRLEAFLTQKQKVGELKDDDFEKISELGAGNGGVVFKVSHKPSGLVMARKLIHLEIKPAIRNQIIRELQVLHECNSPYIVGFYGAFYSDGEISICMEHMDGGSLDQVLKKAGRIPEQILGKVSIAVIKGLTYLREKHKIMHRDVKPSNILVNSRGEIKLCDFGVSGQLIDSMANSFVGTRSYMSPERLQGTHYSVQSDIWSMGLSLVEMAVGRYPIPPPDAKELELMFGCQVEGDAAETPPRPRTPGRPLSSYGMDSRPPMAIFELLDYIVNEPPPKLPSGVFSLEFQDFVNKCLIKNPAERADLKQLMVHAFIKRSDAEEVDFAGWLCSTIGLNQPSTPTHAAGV
Chain of SRSF protein kinase 1 (Q96SB4 whole entry): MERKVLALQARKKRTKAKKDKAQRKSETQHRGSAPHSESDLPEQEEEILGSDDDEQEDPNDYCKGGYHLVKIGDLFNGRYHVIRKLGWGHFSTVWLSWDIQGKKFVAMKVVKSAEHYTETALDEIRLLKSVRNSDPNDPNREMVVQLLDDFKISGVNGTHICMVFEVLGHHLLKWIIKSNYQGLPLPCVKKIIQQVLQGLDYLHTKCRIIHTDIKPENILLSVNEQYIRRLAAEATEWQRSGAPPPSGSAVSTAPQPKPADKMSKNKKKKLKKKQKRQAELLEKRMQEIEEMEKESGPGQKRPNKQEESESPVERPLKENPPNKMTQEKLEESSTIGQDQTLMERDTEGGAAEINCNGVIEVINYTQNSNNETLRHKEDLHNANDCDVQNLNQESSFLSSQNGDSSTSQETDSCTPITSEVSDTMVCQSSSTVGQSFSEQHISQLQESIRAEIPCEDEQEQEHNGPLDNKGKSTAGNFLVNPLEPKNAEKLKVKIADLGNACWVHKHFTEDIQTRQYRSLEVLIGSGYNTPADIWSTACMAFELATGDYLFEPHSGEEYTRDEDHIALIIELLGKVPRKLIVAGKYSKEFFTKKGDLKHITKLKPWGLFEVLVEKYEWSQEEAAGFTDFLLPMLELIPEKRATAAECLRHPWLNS
Chain of Interferon-induced, double-stranded RNA-activated protein kinase (P19525 whole entry): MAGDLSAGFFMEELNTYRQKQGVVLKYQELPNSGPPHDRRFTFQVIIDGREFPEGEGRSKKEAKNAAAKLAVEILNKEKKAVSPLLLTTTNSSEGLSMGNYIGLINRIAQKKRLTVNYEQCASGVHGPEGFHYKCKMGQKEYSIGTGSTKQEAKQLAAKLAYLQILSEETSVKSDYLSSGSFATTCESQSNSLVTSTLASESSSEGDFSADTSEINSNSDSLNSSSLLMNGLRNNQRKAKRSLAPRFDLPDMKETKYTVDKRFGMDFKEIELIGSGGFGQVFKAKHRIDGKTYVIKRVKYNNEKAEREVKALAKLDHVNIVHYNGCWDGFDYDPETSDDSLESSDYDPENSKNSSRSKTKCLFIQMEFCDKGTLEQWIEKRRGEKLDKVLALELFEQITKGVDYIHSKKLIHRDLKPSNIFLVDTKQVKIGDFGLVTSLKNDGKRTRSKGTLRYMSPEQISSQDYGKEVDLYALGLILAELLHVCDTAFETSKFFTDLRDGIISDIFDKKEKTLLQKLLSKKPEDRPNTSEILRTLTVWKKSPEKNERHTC
Chain of Serine/threonine-protein kinase Aurora (O14965 whole entry, looked up, the tested form may be a part): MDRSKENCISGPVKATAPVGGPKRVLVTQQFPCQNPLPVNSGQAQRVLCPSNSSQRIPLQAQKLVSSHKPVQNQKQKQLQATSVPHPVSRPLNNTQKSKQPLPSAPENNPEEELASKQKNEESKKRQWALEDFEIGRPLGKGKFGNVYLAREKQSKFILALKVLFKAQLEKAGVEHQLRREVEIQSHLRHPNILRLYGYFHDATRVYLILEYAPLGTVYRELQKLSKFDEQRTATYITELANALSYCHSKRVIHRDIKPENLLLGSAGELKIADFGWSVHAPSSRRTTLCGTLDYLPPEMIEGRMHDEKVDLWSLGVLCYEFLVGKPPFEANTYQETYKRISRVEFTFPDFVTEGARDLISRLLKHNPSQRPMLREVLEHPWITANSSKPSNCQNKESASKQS
Chain of Serine/threonine-protein kinase Aurora (Q96GD4 whole entry, looked up, the tested form may be a part): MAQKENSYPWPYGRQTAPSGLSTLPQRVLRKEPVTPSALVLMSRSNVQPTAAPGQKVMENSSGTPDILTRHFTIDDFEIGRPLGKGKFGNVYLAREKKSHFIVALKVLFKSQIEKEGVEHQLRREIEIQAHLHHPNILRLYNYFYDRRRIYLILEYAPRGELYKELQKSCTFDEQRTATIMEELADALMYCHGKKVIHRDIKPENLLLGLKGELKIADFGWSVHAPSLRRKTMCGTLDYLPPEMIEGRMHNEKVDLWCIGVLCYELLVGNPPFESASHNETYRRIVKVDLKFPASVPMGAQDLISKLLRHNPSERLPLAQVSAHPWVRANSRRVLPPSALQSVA
Chain of Serine/threonine-protein kinase Aurora (Q9UQB9 whole entry, looked up, the tested form may be a part): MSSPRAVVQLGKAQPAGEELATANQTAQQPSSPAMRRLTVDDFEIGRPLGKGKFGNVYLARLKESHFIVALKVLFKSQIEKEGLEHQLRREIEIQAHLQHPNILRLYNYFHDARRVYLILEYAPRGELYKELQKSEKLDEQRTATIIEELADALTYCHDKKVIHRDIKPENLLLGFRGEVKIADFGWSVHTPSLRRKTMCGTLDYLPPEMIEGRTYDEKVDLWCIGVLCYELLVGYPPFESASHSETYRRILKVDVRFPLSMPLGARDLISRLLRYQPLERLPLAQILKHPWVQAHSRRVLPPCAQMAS
Chain of Casein kinase I isoform alpha (P48729 2-337 limits assumed): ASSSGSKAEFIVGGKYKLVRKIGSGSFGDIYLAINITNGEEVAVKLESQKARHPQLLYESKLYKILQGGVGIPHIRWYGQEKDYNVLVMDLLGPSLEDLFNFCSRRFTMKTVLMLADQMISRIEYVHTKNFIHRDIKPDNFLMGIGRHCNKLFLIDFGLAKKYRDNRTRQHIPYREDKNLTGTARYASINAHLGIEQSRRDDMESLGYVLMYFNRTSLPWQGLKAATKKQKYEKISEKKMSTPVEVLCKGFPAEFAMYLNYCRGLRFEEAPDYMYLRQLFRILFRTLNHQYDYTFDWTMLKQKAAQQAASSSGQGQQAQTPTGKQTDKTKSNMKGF
Chain of Transcription intermediary factor 1-beta (Q13263 whole entry): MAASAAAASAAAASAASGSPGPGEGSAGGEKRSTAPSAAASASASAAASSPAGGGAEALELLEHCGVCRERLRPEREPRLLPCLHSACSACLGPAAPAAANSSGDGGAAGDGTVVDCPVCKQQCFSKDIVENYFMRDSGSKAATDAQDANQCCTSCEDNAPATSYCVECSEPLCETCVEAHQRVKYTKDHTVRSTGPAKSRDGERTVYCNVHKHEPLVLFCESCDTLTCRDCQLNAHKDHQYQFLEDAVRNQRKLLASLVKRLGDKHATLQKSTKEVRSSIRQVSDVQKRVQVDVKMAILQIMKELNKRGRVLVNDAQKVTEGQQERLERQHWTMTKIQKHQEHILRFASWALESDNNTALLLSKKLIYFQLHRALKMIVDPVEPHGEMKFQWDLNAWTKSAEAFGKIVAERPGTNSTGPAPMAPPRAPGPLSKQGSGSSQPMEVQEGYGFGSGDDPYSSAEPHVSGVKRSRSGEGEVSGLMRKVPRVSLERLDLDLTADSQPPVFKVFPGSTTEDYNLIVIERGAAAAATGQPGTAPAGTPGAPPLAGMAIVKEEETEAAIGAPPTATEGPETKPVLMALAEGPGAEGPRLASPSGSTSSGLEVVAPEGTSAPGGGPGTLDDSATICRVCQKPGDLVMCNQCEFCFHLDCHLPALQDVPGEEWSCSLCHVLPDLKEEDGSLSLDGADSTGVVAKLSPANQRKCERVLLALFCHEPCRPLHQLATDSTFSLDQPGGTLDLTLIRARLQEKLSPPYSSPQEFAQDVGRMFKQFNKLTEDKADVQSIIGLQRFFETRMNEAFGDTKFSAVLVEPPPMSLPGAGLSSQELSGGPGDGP

Broadly, the inhibition is the change of the read-out against control, counted positive when it falls. What is called IC50 is the concentration at which inhibition is half-maximal. A lower IC50 goes with inhibition by little substance. With `CCOc1cc(N2CCC(O)CC2)ccc1Nc1ncc2c(n1)N(C)c1ccccc1C(=O)N2C`, the inhibition was -7.9% in series [1]; -3.8% in series [2]; 10.2% in series [3]; 1.2% in series [4]; 32.6% in series [5]; 0.6% in series [7]. Moreover, the inhibition is -2.3% in [8], 58.1% at Focal adhesion kinase 1, 3.9% in series [9] and -7.5% against SRSF protein kinase 1. For the same compound, the Vd in [6] worked out at 3.4 L/kg. Moreover, the IC50 in [10] and in [11] was above 50 µM throughout.
